In ChEMBL document CHEMBL1144182, “Antimicrobial and cytotoxic arylazoenamines. Part III: antiviral activity of selected classes of arylazoenamines” (Bioorg Med Chem, 2008):
Activity calls are given as the source filed them. No rule for the calls is given here.

System: not listed separately
Assay: Cytotoxicity against mock-infected human MT4 cells assessed as reduction in cell viability after 96 hrs by MTT assay
Assay type: cell-based
Settings: not given
Method in brief: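 Exponentially growing MT-4 cells seeded at 1 × 10^5 cells/mL in RPMI-1640 with 10% FCS, penicillin and streptomycin, with or without serial compound dilutions. Incubated at 37 °C, 5% CO2; viability read by MTT after 96 h. CC50 is the concentration reducing mock-infected cell viability by 50%.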

| SMILES | CC50 at 96 h [µM] |
| --- | --- |
| CN1CCC/C1=C\N=N\c1cccc(Br)c1 | 55 |
| CN1C=C(/N=N/c2ccc(Br)c(C(F)(F)F)c2)CCC1 | 50 |
| CN1C=C(/N=N/c2ccc(Cl)c(Cl)c2)CCC1 | 43 |
| Clc1cccc(N2CCN(/C=C/N=N/c3ccccc3)CC2)c1 | 19 |
| Clc1ccccc1/N=N\C1=C2CCCCN2CCC1 | 78 |
| C[C@@]1(O)[C@H](O)[C@@H](CO)O[C@H]1n1cnc2c(=O)[nH]c(N)nc21 [2'-B-METHYL-GUANOSINE] | > 100 |
| CN1C=C(/N=N/c2cccc(Br)c2)CCC1 | > 100 |
| O=c1cnn([C@@H]2O[C@H](CO)[C@@H](O)[C@H]2O)c(=O)[nH]1 [6-AZAURIDINE] | 2 |

System: not listed separately
Assay: Cytotoxicity against mock-infected MDBK cells assessed as reduction in cell viability after 96 hrs by MTT assay
Assay type: cell-based, Bos taurus
Settings: cattle
Method in brief: (§1)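 Cytotoxicity run in parallel with the antiviral assays. MDBK seeded at 6 × 10^5 and BHK at 1 × 10^6 cells/mL in maintenance medium with or without serial compound dilutions. Incubated 48–96 h at 37 °C, 5% CO2, then viability read by MTT. CC50 is the concentration reducing mock-infected cell viability by 50%.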

| SMILES | CC50 at 96 h [µM] |
| --- | --- |
| CN1CCC/C1=C\N=N\c1cccc(Br)c1 | 52 |
| CN1C=C(/N=N/c2ccc(Br)c(C(F)(F)F)c2)CCC1 | > 100 |
| CN1C=C(/N=N/c2ccc(Cl)c(Cl)c2)CCC1 | 73 |
| Clc1cccc(N2CCN(/C=C/N=N/c3ccccc3)CC2)c1 | 7 |
| Clc1ccccc1/N=N\C1=C2CCCCN2CCC1 | > 100 |
| C[C@@]1(O)[C@H](O)[C@@H](CO)O[C@H]1n1cnc2c(=O)[nH]c(N)nc21 [2'-B-METHYL-GUANOSINE] | > 100 |
| CN1C=C(/N=N/c2cccc(Br)c2)CCC1 | > 100 |
| O=c1cnn([C@@H]2O[C@H](CO)[C@@H](O)[C@H]2O)c(=O)[nH]1 [6-AZAURIDINE] | > 100 |

System: Bovine viral diarrhea virus 1
Assay: Antiviral activity against BVDV infected in MDBK cells assessed as protection against virus-induced cytopathogenicity after 4 days by MTT assay
Assay type: functional, organism-based
Settings: Bovine viral diarrhea virus isolates and strains, 96 h
Method in brief: (§2)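 MDBK (BVDV) or BHK-21 (YFV) cells were seeded at 3 × 10^4 or 5 × 10^4 cells/well respectively and grown overnight to confluent monolayers at 37 °C in 5% CO2. Monolayers were infected at m.o.i. 0.01 in serum-free medium. After 1 h, MEM Earle's with 1% FCS was added, with or without serial compound dilutions. After 3–4 days at 37 °C, viability was read by MTT. EC50 was taken as 50% protection from virus-induced cytopathogenicity.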

| SMILES | EC50 [µM] |
| --- | --- |
| CN1CCC/C1=C\N=N\c1cccc(Br)c1 | 9 |
| CN1C=C(/N=N/c2ccc(Br)c(C(F)(F)F)c2)CCC1 | 40 |
| CN1C=C(/N=N/c2ccc(Cl)c(Cl)c2)CCC1 | 7 |
| Clc1cccc(N2CCN(/C=C/N=N/c3ccccc3)CC2)c1 | > 7 |
| Clc1ccccc1/N=N\C1=C2CCCCN2CCC1 | > 100 |
| C[C@@]1(O)[C@H](O)[C@@H](CO)O[C@H]1n1cnc2c(=O)[nH]c(N)nc21 [2'-B-METHYL-GUANOSINE] | 1.7 |
| CN1C=C(/N=N/c2cccc(Br)c2)CCC1 | 19 |
| O=c1cnn([C@@H]2O[C@H](CO)[C@@H](O)[C@H]2O)c(=O)[nH]1 [6-AZAURIDINE] | > 100 |

System: not listed separately
Assay: Cytotoxicity against mock-infected BHK cells assessed as reduction in cell viability after 96 hrs by MTT assay
Assay type: cell-based, Mesocricetus auratus
Settings: hamster
Method in brief: as §1

| SMILES | CC50 at 96 h [µM] |
| --- | --- |
| CN1CCC/C1=C\N=N\c1cccc(Br)c1 | 41 |
| CN1C=C(/N=N/c2ccc(Br)c(C(F)(F)F)c2)CCC1 | > 100 |
| CN1C=C(/N=N/c2ccc(Cl)c(Cl)c2)CCC1 | 38 |
| Clc1cccc(N2CCN(/C=C/N=N/c3ccccc3)CC2)c1 | 47 |
| Clc1ccccc1/N=N\C1=C2CCCCN2CCC1 | 93 |
| C[C@@]1(O)[C@H](O)[C@@H](CO)O[C@H]1n1cnc2c(=O)[nH]c(N)nc21 [2'-B-METHYL-GUANOSINE] | 90 |
| CN1C=C(/N=N/c2cccc(Br)c2)CCC1 | > 100 |
| O=c1cnn([C@@H]2O[C@H](CO)[C@@H](O)[C@H]2O)c(=O)[nH]1 [6-AZAURIDINE] | > 100 |

System: Yellow fever virus
Assay: Antiviral activity against YFV infected in BHK21 cells assessed as protection against virus-induced cytopathogenicity after 4 days by MTT assay
Assay type: functional, organism-based
Settings: BHK-21, 96 h
Method in brief: as §2

| SMILES | EC50 [µM] |
| --- | --- |
| CN1CCC/C1=C\N=N\c1cccc(Br)c1 | 7 |
| CN1C=C(/N=N/c2ccc(Br)c(C(F)(F)F)c2)CCC1 | > 100 |
| CN1C=C(/N=N/c2ccc(Cl)c(Cl)c2)CCC1 | > 38 |
| Clc1cccc(N2CCN(/C=C/N=N/c3ccccc3)CC2)c1 | 10 |
| Clc1ccccc1/N=N\C1=C2CCCCN2CCC1 | > 93 |
| C[C@@]1(O)[C@H](O)[C@@H](CO)O[C@H]1n1cnc2c(=O)[nH]c(N)nc21 [2'-B-METHYL-GUANOSINE] | 1 |
| O=c1cnn([C@@H]2O[C@H](CO)[C@@H](O)[C@H]2O)c(=O)[nH]1 [6-AZAURIDINE] | 26 |

System: not listed separately
Assay: Cytotoxicity against mock-infected african green monkey Vero76 cells assessed as reduction in cell viability after 96 hrs by MTT assay
Assay type: cell-based, Vero
Settings: chlorocebus sabaeus

| SMILES | CC50 at 96 h [µM] |
| --- | --- |
| CN1CCC/C1=C\N=N\c1cccc(Br)c1 | 80 |
| CN1C=C(/N=N/c2ccc(Br)c(C(F)(F)F)c2)CCC1 | 80 |
| CN1C=C(/N=N/c2ccc(Cl)c(Cl)c2)CCC1 | > 100 |
| Clc1cccc(N2CCN(/C=C/N=N/c3ccccc3)CC2)c1 | 11 |
| Clc1ccccc1/N=N\C1=C2CCCCN2CCC1 | > 100 |
| C[C@@]1(O)[C@H](O)[C@@H](CO)O[C@H]1n1cnc2c(=O)[nH]c(N)nc21 [2'-B-METHYL-GUANOSINE] | > 100 |
| CN1C=C(/N=N/c2cccc(Br)c2)CCC1 | > 100 |
| O=c1cnn([C@@H]2O[C@H](CO)[C@@H](O)[C@H]2O)c(=O)[nH]1 [6-AZAURIDINE] | 20 |

System: Coxsackievirus B2
Assay: Antiviral activity against CVB2 infected in Vero76 cells assessed as reduction in virus plaque formation after 4 days by MTT assay
Assay type: functional, organism-based
Settings: Enterovirus B, Vero 76, 96 h

| SMILES | EC50 [µM] |
| --- | --- |
| CN1CCC/C1=C\N=N\c1cccc(Br)c1 | 16 |
| CN1C=C(/N=N/c2ccc(Br)c(C(F)(F)F)c2)CCC1 | 40 |
| CN1C=C(/N=N/c2ccc(Cl)c(Cl)c2)CCC1 | 14 |
| Clc1cccc(N2CCN(/C=C/N=N/c3ccccc3)CC2)c1 | > 11 |
| Clc1ccccc1/N=N\C1=C2CCCCN2CCC1 | 32 |
| C[C@@]1(O)[C@H](O)[C@@H](CO)O[C@H]1n1cnc2c(=O)[nH]c(N)nc21 [2'-B-METHYL-GUANOSINE] | 20 |
| CN1C=C(/N=N/c2cccc(Br)c2)CCC1 | 27 |
| O=c1cnn([C@@H]2O[C@H](CO)[C@@H](O)[C@H]2O)c(=O)[nH]1 [6-AZAURIDINE] | > 20 |

System: Respiratory syncytial virus
Assay: Antiviral activity against RSV infected in Vero76 cells assessed as reduction in virus plaque formation after 4 days by MTT assay
Assay type: functional, organism-based
Settings: human respiratory syncytial virus, Vero 76, 96 h

| SMILES | EC50 [µM] |
| --- | --- |
| CN1CCC/C1=C\N=N\c1cccc(Br)c1 | > 80 |
| CN1C=C(/N=N/c2ccc(Br)c(C(F)(F)F)c2)CCC1 | > 80 |
| CN1C=C(/N=N/c2ccc(Cl)c(Cl)c2)CCC1 | > 100 |
| Clc1cccc(N2CCN(/C=C/N=N/c3ccccc3)CC2)c1 | 5 |
| Clc1ccccc1/N=N\C1=C2CCCCN2CCC1 | 60 |
| C[C@@]1(O)[C@H](O)[C@@H](CO)O[C@H]1n1cnc2c(=O)[nH]c(N)nc21 [2'-B-METHYL-GUANOSINE] | > 100 |
| CN1C=C(/N=N/c2cccc(Br)c2)CCC1 | 18 |
| O=c1cnn([C@@H]2O[C@H](CO)[C@@H](O)[C@H]2O)c(=O)[nH]1 [6-AZAURIDINE] | 1.2 |

System: Poliovirus 1
Assay: Antiviral activity against Sb1 virus infected in Vero76 cells assessed as reduction in virus plaque formation after 4 days by MTT assay
Assay type: functional, organism-based
Settings: Enterovirus C, Sabin, Vero 76, 96 h

| SMILES | EC50 [µM] |
| --- | --- |
| CN1CCC/C1=C\N=N\c1cccc(Br)c1 | > 80 |
| CN1C=C(/N=N/c2ccc(Br)c(C(F)(F)F)c2)CCC1 | > 80 |
| CN1C=C(/N=N/c2ccc(Cl)c(Cl)c2)CCC1 | > 100 |
| Clc1cccc(N2CCN(/C=C/N=N/c3ccccc3)CC2)c1 | > 11 |
| Clc1ccccc1/N=N\C1=C2CCCCN2CCC1 | > 100 |
| C[C@@]1(O)[C@H](O)[C@@H](CO)O[C@H]1n1cnc2c(=O)[nH]c(N)nc21 [2'-B-METHYL-GUANOSINE] | > 100 |
| CN1C=C(/N=N/c2cccc(Br)c2)CCC1 | > 100 |
| O=c1cnn([C@@H]2O[C@H](CO)[C@@H](O)[C@H]2O)c(=O)[nH]1 [6-AZAURIDINE] | > 20 |

System: Human immunodeficiency virus 1
Assay: Antiviral activity against HIV1 infected in MT4 cells assessed as virus-induced cytopathogenicity after 4 days
Assay type: functional, organism-based
Settings: not given

| SMILES | Activity |
| --- | --- |
| CN1CCC/C1=C\N=N\c1cccc(Br)c1 | inactive |
| CN1C=C(/N=N/c2ccc(Br)c(C(F)(F)F)c2)CCC1 | inactive |
| CN1C=C(/N=N/c2ccc(Cl)c(Cl)c2)CCC1 | inactive |
| Clc1cccc(N2CCN(/C=C/N=N/c3ccccc3)CC2)c1 | inactive |
| Clc1ccccc1/N=N\C1=C2CCCCN2CCC1 | inactive |
| CN1C=C(/N=N/c2cccc(Br)c2)CCC1 | inactive |

System: Vaccinia virus
Assay: Antiviral activity against VV infected in Vero76 cells assessed as reduction in virus plaque formation after 4 days by MTT assay
Assay type: functional, organism-based
Settings: Orthopoxvirus vaccinia; Vero 76

| SMILES | Activity |
| --- | --- |
| CN1CCC/C1=C\N=N\c1cccc(Br)c1 | inactive |
| CN1C=C(/N=N/c2ccc(Br)c(C(F)(F)F)c2)CCC1 | inactive |
| CN1C=C(/N=N/c2ccc(Cl)c(Cl)c2)CCC1 | inactive |
| Clc1cccc(N2CCN(/C=C/N=N/c3ccccc3)CC2)c1 | inactive |
| Clc1ccccc1/N=N\C1=C2CCCCN2CCC1 | inactive |
| CN1C=C(/N=N/c2cccc(Br)c2)CCC1 | inactive |

System: Vesicular stomatitis virus
Assay: Antiviral activity against VSV infected in Vero76 cells assessed as reduction in virus plaque formation after 4 days by MTT assay
Assay type: functional, organism-based
Settings: Vero 76

| SMILES | Activity |
| --- | --- |
| CN1CCC/C1=C\N=N\c1cccc(Br)c1 | inactive |
| CN1C=C(/N=N/c2ccc(Br)c(C(F)(F)F)c2)CCC1 | inactive |
| CN1C=C(/N=N/c2ccc(Cl)c(Cl)c2)CCC1 | inactive |
| Clc1cccc(N2CCN(/C=C/N=N/c3ccccc3)CC2)c1 | inactive |
| Clc1ccccc1/N=N\C1=C2CCCCN2CCC1 | inactive |
| CN1C=C(/N=N/c2cccc(Br)c2)CCC1 | inactive |
